Tests used:
MT4 [1] = assay: Selectivity index calculated as the ratio between CC50 and EC50; assay type: functional
How it was run: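 Ratio CC50/EC50, both from MTT-read 4-day MT-4 assays (mock-infected and HIV-1 IIIB-infected, 100 CCID50) run in parallel.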

MT4 [2] = assay: Compound dose required to reduce the viability of mock-infected cells by 50%; assay type: functional; details: Homo sapiens
MT4 [3] = assay: Dose required to achieve 50% protection of MT-4 cells from HIV-1 induced cytopathogenicity; assay type: functional, cell-based; details: Homo sapiens
[4] = target: Human immunodeficiency virus type 1 reverse transcriptase (Human immunodeficiency virus 1, UniProt Q72547); assay: Dose required to inhibit HIV-1 recombinant reverse transcriptase (rRT) activity by 50%.; assay type: functional
How it was run: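 Highly purified recombinant HIV-1 RT, assayed for RNA-dependent DNA polymerase activity. Template-primer: poly(rC)-oligo(dG)12–18 at 0.5 OD260 units/mL, with [3H]dGTP (1 Ci/mmol). Incubated 20 min at 37 °C; acid-insoluble radioactivity counted on glass fiber filters. Value is the dose giving 50% inhibition; means of three experiments.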

MT4 [5] = assay: Compound dose required to reduce the viability of mock-infected cells by 50%, as determined by the MTT method.; assay type: functional; details: Homo sapiens
How it was run: (§1)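 Mock-infected MT-4 cells (1 × 10^4/well) exposed to serial compound concentrations, run in parallel with the antiviral assay, 4 days at 37 °C. Viability read by MTT; CC50 is the dose reducing viability by 50%. Means of three separate experiments.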

MT4 [6] = assay: Compound dose required to achieve 50% protection of MT-4 cells from HIV-1 induced cytopathogenicity.; assay type: functional, cell-based; details: Homo sapiens
How it was run: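 HIV-1 IIIB (100 CCID50/well) added to MT-4 cells (1 × 10^4/well) with or without serial compound concentrations; 4-day incubation at 37 °C. Viable cells counted by MTT; EC50 is the dose giving 50% protection from virus-induced cytopathogenicity. Means of three separate experiments.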

MT4 [7] = assay: Compound dose required to reduce the viability of mock-infected cells by 50%.; assay type: functional; details: Homo sapiens; how it was run: as §1

Row | SMILES | SI (MT4 [1]) | CC50 (MT4 [2]) | EC50 (MT4 [3]) | IC50 [4] | CC50 (MT4 [5]) | EC50 (MT4 [6]) | CC50 (MT4 [7])
1 | CC1(C)C(=O)NC(SC2CCCC2)=N/C1=C/c1ccccc1 | 1.8 | 18 µM | 10 µM | > 10 µM | – | – | –
2 | CC(C)SC1=N/C(=C/c2ccccc2)C(C)(C)C(=O)N1 | 5.5 | 20 µM | 3.6 µM | 4.3 µM | – | – | –
3 | CC(C)CSc1nc(O)cc(Cc2ccccc2)n1 | 36 | 186 µM | 5.1 µM | 9.4 µM | – | – | –
4 | C/C=C/CSc1nc(O)cc(Cc2cccc(C)c2)n1 | 21 | 165 µM | 8 µM | – | – | – | –
5 | CCC(C)Sc1nc(O)c(C)c(Cc2ccccc2)n1 (stereo not drawn) | 140 | 86 µM | 0.6 µM | 2.4 µM | – | – | –
6 | CSc1nc(O)cc(Cc2cccc(C)c2)n1 | 19 | 317 µM | 17 µM | > 10 µM | – | – | –
7 | CC(C)=CCSc1nc(O)cc(Cc2cccc(C)c2)n1 | 15 | 193 µM | 13 µM | – | – | – | –
8 | Cc1cccc(Cc2nc(SC(C)C)nc(O)c2C)c1 | 77 | 100 µM | 1.3 µM | 2.5 µM | – | – | –
9 | Cc1c(O)nc(SC2CCCCC2)nc1Cc1ccccc1 | >530 | > 318 µM | 0.6 µM | 4.3 µM | – | – | –
10 | CCC(C)SC1=N/C(=C/c2cccc(C)c2)C(C)(C)C(=O)N1 (stereo not drawn) | – | 25 µM | > 25 µM | – | – | – | –
11 | CSc1nc(O)c(C)c(Cc2ccccc2)n1 | >338 | > 406 µM | 1.2 µM | 4.9 µM | – | – | –
12 | CSc1nc(O)cc(Cc2ccccc2)n1 | >12 | > 431 µM | 34.5 µM | > 10 µM | – | – | –
13 | Cc1cccc(Cc2nc(S)nc(O)c2C)c1 | – | 284 µM | > 102 µM | > 10 µM | – | – | –
14 | CSc1nc(O)c(C)c(Cc2cccc(C)c2)n1 | 128 | 385 µM | 3 µM | 2.5 µM | – | – | –
15 | Cc1cccc(Cc2cc(O)nc(SC3CCCCC3)n2)c1 | >212 | > 318 µM | 1.5 µM | 2.6 µM | – | – | –
16 | Cc1cccc(Cc2cc(O)nc(SC3CCCC3)n2)c1 | >278 | > 333 µM | 1.2 µM | 2.6 µM | – | – | –
17 | Cc1cccc(/C=C2/N=C(SC3CCCC3)NC(=O)C2(C)C)c1 | – | > 304 µM | > 304 µM | – | – | – | –
18 | Cc1c(O)nc(SC(C)C)nc1Cc1ccccc1 | 77 | 140 µM | 1.8 µM | 2.5 µM | – | – | –
19 | CC(C)CSC1=N/C(=C/c2ccccc2)C(C)(C)C(=O)N1 | 5.5 | 20 µM | 3.6 µM | 4.6 µM | – | – | –
20 | Cc1cccc(Cc2nc(SCC(C)C)nc(O)c2C)c1 | 206 | 330 µM | 1.6 µM | 4.6 µM | – | – | –
21 | CC(C)Sc1nc(O)cc(Cc2ccccc2)n1 | 43 | 332 µM | 7.7 µM | > 10 µM | – | – | –
22 | CCC(C)Sc1nc(O)cc(Cc2ccccc2)n1 (stereo not drawn) | 125 | 150 µM | 1.2 µM | 2.7 µM | – | – | –
23 | CC1(C)C(=O)NC(SC2CCCCC2)=N/C1=C/c1ccccc1 | 10 | 91 µM | 9.1 µM | > 10 µM | – | – | –

Row | SMILES | SI (MT4 [1]) | CC50 (MT4 [2]) | EC50 (MT4 [3]) | IC50 [4] | CC50 (MT4 [5]) | EC50 (MT4 [6]) | CC50 (MT4 [7])
24 | Cc1cccc(/C=C2/N=C(SCC(C)C)NC(=O)C2(C)C)c1 | – | – | > 316 µM | – | > 316 µM | – | –
25 | Cc1cccc(Cc2cc(O)nc(SC(C)C)n2)c1 | 173 | 225 µM | 1.3 µM | 2.9 µM | – | – | –
26 | CSC1=N/C(=C/c2cccc(C)c2)C(C)(C)C(=O)N1 | – | 5.2 µM | > 5.2 µM | – | – | – | –
27 | Cc1cccc(Cc2cc(O)nc(S)n2)c1 | – | – | – | > 10 µM | – | > 258 µM | 258 µM
28 | CSC1=N/C(=C/c2ccccc2)C(C)(C)C(=O)N1 | 53 | 160 µM | 3.1 µM | 6.1 µM | – | – | –
29 | Cc1cccc(/C=C2/NC(=S)NC(=O)C2(C)C)c1 | – | 165 µM | > 165 µM | – | – | – | –
30 | CCC(C)Sc1nc(O)cc(Cc2cccc(C)c2)n1 (stereo not drawn) | >578 | > 347 µM | 0.6 µM | 1.2 µM | – | – | –
31 | Cc1c(O)nc(SC2CCCC2)nc1Cc1ccccc1 | >555 | > 333 µM | 0.6 µM | 3.4 µM | – | – | –
32 | Oc1cc(Cc2ccccc2)nc(SC2CCCCC2)n1 | – | > 330 µM | 0.8 µM | 3 µM | – | – | –
33 | Oc1cc(Cc2ccccc2)nc(SC2CCCC2)n1 | 86 | 147 µM | 1.7 µM | 2.8 µM | – | – | –
34 | Cc1cccc(Cc2nc(SC3CCCCC3)nc(O)c2C)c1 | >506 | > 304 µM | 0.6 µM | 1.3 µM | – | – | –
35 | Cc1cccc(/C=C2/N=C(SC3CCCCC3)NC(=O)C2(C)C)c1 | – | > 292 µM | > 292 µM | – | – | – | –
36 | CCC(C)SC1=N/C(=C/c2ccccc2)C(C)(C)C(=O)N1 (stereo not drawn) | 4.8 | 16 µM | 3.3 µM | 4.3 µM | – | – | –
37 | Cc1cccc(/C=C2/N=C(SC(C)C)NC(=O)C2(C)C)c1 | – | 69 µM | > 69 µM | – | – | – | –
38 | Cc1c(O)nc(SCC(C)C)nc1Cc1ccccc1 | 162 | 130 µM | 0.8 µM | 2.2 µM | – | – | –
39 | CC1(C)C(=O)NC(=S)N/C1=C/c1ccccc1 | – | > 406 µM | > 406 µM | – | – | – | –
40 | CCC(C)Sc1nc(O)c(C)c(Cc2cccc(C)c2)n1 (stereo not drawn) | 100 | 100 µM | 1 µM | 2.7 µM | – | – | –
41 | C=CCSc1nc(O)cc(Cc2cccc(C)c2)n1 | 52 | 188 µM | 3.6 µM | – | – | – | –
42 | Cc1cccc(Cc2nc(SC3CCCC3)nc(O)c2C)c1 | >530 | > 318 µM | 0.6 µM | 3.4 µM | – | – | –
43 | Cc1cccc(Cc2cc(O)nc(SCC(C)C)n2)c1 | 49 | 163 µM | 3.3 µM | 8.4 µM | – | – | –
44 | Cc1c(O)nc(S)nc1Cc1ccccc1 | – | 431 µM | > 108 µM | > 10 µM | – | – | –
45 | Cc1ccnc2c1NC(=O)c1cccnc1N2C1CC1 [NEVIRAPINE] | >1250 | > 376 µM | 0.3 µM | – | – | – | –
46 | Cc1cn([C@H]2C[C@H](N=[N+]=[N-])[C@@H](CO)O2)c(=O)[nH]c1=O [ZIDOVUDINE] | >2000 | > 20 µM | – | – | – | – | –
